Assay outcomes from PubChem BioAssay.
Compounds with a hit are over-represented: about 3.1% of the library has one in this group of screens.
MBD2 inh – blocks human MBD2 binding to methylated DNA | Q9UBB5 | TR-FRET, MBD2 binding to methylated oligonucleotide | inhibition, % at 4.4 µM | hit rate 0.31% among 370,000 | AID 686964; in the data active = inhibition above about 13%
ATG4B inh – inhibitors of human ATG4B cysteine protease. hit rate 0.51% among 340,000. ATG4B cleavage of LC3-PLA2, NBD-HPC fluorescence, 1 h. inhibition, % at 8.33 µM. AID 504462; in the data active = inhibition above about 40%
UHRF1 MBD2 ctr – blocks human UHRF1 binding to methylated DNA; Q96T88; UHRF1 binding to methylated oligo, TR-FRET; inhibition, % at 4.4 µM; hit rate 0.75% among 370,000; AID 687016; in the data active = inhibition above about 21%;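 also: UHRF1 SRA domain binding a hemimethylated CpG hairpin DNA probe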
Target sequence (Q96T88 whole entry, looked up, the tested form may be a part): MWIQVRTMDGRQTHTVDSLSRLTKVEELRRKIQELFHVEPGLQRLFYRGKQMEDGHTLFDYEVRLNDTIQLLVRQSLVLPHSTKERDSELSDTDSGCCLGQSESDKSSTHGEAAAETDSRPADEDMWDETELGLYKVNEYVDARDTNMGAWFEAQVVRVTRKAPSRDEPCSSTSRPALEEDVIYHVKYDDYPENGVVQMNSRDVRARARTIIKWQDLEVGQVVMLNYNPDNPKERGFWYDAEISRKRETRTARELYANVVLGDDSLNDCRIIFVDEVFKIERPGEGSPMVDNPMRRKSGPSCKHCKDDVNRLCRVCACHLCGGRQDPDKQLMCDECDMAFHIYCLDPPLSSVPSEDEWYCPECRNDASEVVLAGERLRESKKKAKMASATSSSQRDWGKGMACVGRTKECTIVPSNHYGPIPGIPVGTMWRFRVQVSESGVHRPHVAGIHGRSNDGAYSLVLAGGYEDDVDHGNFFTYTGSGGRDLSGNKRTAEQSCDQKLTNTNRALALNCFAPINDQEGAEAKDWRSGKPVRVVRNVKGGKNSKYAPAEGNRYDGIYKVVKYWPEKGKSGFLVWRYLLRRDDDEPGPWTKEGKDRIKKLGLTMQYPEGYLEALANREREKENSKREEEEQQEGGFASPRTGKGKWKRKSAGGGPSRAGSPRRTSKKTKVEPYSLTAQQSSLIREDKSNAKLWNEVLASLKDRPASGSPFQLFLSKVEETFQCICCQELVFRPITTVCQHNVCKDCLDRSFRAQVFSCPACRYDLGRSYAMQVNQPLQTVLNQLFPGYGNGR
CSN deneddyl inh – blocks human CSN-mediated cullin deneddylation; inhibition, % at 12.5 µM; hit rate 0.38% among 360,000; Q92905; Purified CSN, SCF-Nedd8-OG deneddylation, fluorescence polarization;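 active = pattern-corrected inhibition above about 35%, with an unprinted fluorescence ratio check between 0.5 and 1.5, limit read from the data, passing the limit was not always enough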
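Assay system: purified human Csn5 enzyme expressed in HEK293T cells; measure: % inhibition; also added: SCFSkp2-Nedd8OG substrate at 10 nM final; technique: fluorescence polarization; times: reaction 90 min, room temperature; medium: Tris buffer pH 7.5, NaCl, DTT, Tween-20, trehalose, ovalbumin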
rCAG RNA binder – r(CAG) repeat RNA binding | inhibition, % at 3 µM | TO-PRO-1 dye displacement fluorescence | hit rate 1.3% among 370,000;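 active = inhibition above the plate cutoff, the mean of all test compounds on that plate plus 3 SD, cut at about 35% in these data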;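 also: higher means more dye released from RNA so lower well fluorescence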
LEDGF integ inh – blocks HIV-1 LEDGF/p75-dependent DNA integration; inhibition, % at 3.7 µM; AID 743269; TR-FRET IN-LEDGF/p75 DNA integration, Eu/Cy5; hit rate 0.64% among 370,000;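 active = inhibition above the screen-wide mean plus 3 SD, cut at about 13% in these data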;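 also: signal is the Cy5 over europium emission ratio at 671 and 618 nm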
ATG4B conf – confirmation of human ATG4B inhibitors; shares compounds with ATG4B inh; ATG4B protease fluorescent substrate cleavage assay; inhibition, % at 8.33 µM; hit rate 92% among 320; AID 504757; in the data active = inhibition above about 39%
PLA2 ctr – inhibits human PLA2, flagging false ATG4B inhibitors | shares compounds with ATG4B inh | purified PLA2, NBD-C6-HPC fluorescence, 45 min | inhibition, % at 8.33 µM | hit rate 66% among 1,600 | AID 588402; in the data active = inhibition above about 50%
Numbers stand for hits; 0 = inactive; - = no result shown.

SMILES	MBD2 inh	ATG4B inh	UHRF1 MBD2 ctr	CSN deneddyl inh	rCAG RNA binder	LEDGF integ inh	PLA2 ctr	others
Cn1c(SCC(=O)NCCN2CCCCC2)nc2cccnc21	0	-	0	-	0	0	-
Nc1nc(C(F)(F)F)cc(=O)[nH]1	0	0	0	0	0	0	-
CCN1CCN(c2nc3c(C)cccn3c(=O)c2/C=C(\C#N)S(=O)(=O)c2ccc(C)cc2)CC1	0	67	0	0	0	0	68
CCc1ccccc1NC(=O)c1ccc(NCCc2ccccc2)c([N+](=O)[O-])c1	0	42	0	0	0	0	0
Cc1c(Cl)c([N+](=O)[O-])nn1CCCC(=O)Nc1cccc(Cl)c1Cl	0	60	0	0	0	0	67
c1ccc(Cn2c(SCC3CCCCC3)nnc2-c2cccnc2)cc1	0	-	0	-	0	0	-
CON(C)C(=O)CC(CN(Cc1ccccc1)C(=O)OC(C)(C)C)c1ccc(Cl)cc1 (stereo unspecified)	0	53	0	0	0	0	79
Cc1ccc(N=Nc2c(N)nn(-c3ccccc3)c2N)cc1	0	57	0	0	0	0	71
O=S(=O)(c1cccs1)N1CCN(c2ccccc2Cl)CC1	0	45	0	0	0	0	64
COc1cc(O)c([C@@H](CC(=O)N2CC(C)CC(C)C2)c2ccc3c(c2)OCO3)c(OC)c1 (stereo partly specified)	0	-	0	-	-	0	-
CCN1/C(=C\C(=S)Nc2ccccc2)Sc2ccccc21	0	0	0	0	0	0	-
COc1ccc(C2C(C(=O)Nc3ccc(F)cc3)CCC(=O)N2c2ccc(OC)cc2)cc1 (stereo unspecified)	0	-	0	-	0	0	-
O=C(CSc1nc(-c2ccccc2)cc(C(F)(F)F)n1)N1CCOCC1	0	0	0	0	0	0	-
CCc1ccc(/C=C2/SC(=S)N(CCCC(=O)Nc3ccccc3C(=O)O)C2=O)cc1	0	0	0	0	0	0	-
Nc1nnc(CC(=O)N/N=C/c2cccc([N+](=O)[O-])c2)s1	0	0	0	0	0	0	-
COc1ccc(-n2c(COc3ccccc3)nnc2SCC(=O)Nc2ccc3c(c2)OCCO3)cc1	0	-	0	-	0	0	-
Cc1ccc(CN2CCCCC(NC(=O)c3ccccc3C)C2=O)cc1 (stereo unspecified)	0	-	0	-	0	0	-
Cc1ccc2nc3c(c(Nc4ccc5c(c4)OCCO5)c2c1)CCC3	0	42	0	0	0	0	0	ATG4B conf=65
Cc1ccc(OCC(C)CN2CCC(C(O)(c3ccccc3)c3ccccc3)CC2)cc1 (stereo unspecified)	0	-	0	-	0	0	-
Cc1nnc(N2CCC(C(=O)N3CCCCCC3)CC2)c2nn(-c3ccc(Cl)cc3)c(C)c12	0	76	0	0	0	0	86
CCOc1ccccc1NC(=O)CCS(=O)(=O)c1ccc(OC)cc1	0	0	0	0	0	0	-
O=C(OCc1cc(Cl)ccc1OC(F)F)c1cncc(Br)c1	0	52	0	0	0	0	54
O=Cc1cc(Cl)ccc1OCCN1CCC(Cc2ccccc2)CC1	0	84	0	0	0	0	87
CCOC(=O)CCC(=O)Nc1ccc(S(=O)(=O)N2CCc3ccccc32)cc1	0	0	0	0	0	0	-
Cc1c(Cl)c([N+](=O)[O-])nn1CCCC(=O)Nc1sc2c(c1C#N)CCC2	0	49	0	0	0	0	65
SMILES	MBD2 inh	ATG4B inh	UHRF1 MBD2 ctr	CSN deneddyl inh	rCAG RNA binder	LEDGF integ inh	PLA2 ctr	others
COc1ccc2cc(C=NS(=O)(=O)c3ccc(C)cc3)n(C)c2c1	0	83	0	0	0	0	75
COCCn1c(C)cc(C(=O)CSc2nc(C)nc3sc4c(c23)CCC4)c1C	0	57	0	0	0	0	0
Cc1cccc(C(=O)Nc2c(-c3ccc(C(F)(F)F)cc3)nc3ncccn23)c1	0	-	0	-	0	0	-
O=C(CN1CCOCC1)NNC(=S)Nc1ccc(Cl)cc1	0	0	0	0	0	0	-
Cc1ccc(C2CC(C(F)F)n3ncc(C(=O)Nc4cnn(Cc5ccccc5C)c4)c3N2)cc1 (stereo unspecified)	0	54	0	0	0	0	71
COc1cc(-c2[nH]nc3c2C(c2ccoc2)C(C#N)=C(N)O3)cc(OC)c1OC (stereo unspecified)	0	0	0	0	0	0	-
Cc1ccccc1COc1ccc(-c2nn[nH]n2)cc1	0	0	0	0	0	0	-
CCCCCC(=O)Nc1ccccc1N1CCN(c2ccccc2)CC1	0	41	0	0	0	0	0	ATG4B conf=51
COc1ccc(/C(C)=N\NC(=O)c2ccco2)cc1	0	-	0	-	0	0	-
CCCCOc1ccc(-c2c(C#N)c(N)nc(SCC(N)=O)c2C#N)cc1	0	53	0	0	0	0	58
COc1cc(/C=N/NC(=O)CCc2ccccc2)ccc1O	0	0	0	0	0	0	-
CN(c1c2c(nc3ncnn13)CCCC2)C1CCCCC1	0	-	0	-	0	0	-
O=C(c1cnn(C(=O)COc2ccc(Cl)cc2)c1)c1ccccc1O	0	56	0	0	0	0	60
O=c1oc2ccccc2cc1-c1csc(NN=C2CCCCC2)n1	0	41	0	0	0	0	66
NC(=O)c1ccc(NCCc2ccccc2)c([N+](=O)[O-])c1	0	49	0	0	0	0	66
CCOC(=O)CC[C@H]1CC[C@]2(CCCN(S(C)(=O)=O)C2)O1	0	-	0	-	0	0	-
Cc1ccc(/C=c2\sc3nc(-c4ccccc4Br)nn3c2=O)o1	0	48	0	50	0	0	0
Cc1c(Cl)cccc1NC(=O)COC(=O)CCc1nc2ccccc2n1-c1ccccc1	0	50	0	0	0	0	53
CCOc1cc(N2CCOCC2)c(OCC)cc1NC(=O)CSc1ncccn1	0	0	0	0	0	0	-
CC(=O)O[C@@H]1C=C[C@@H](C#Cc2ccc(C(C)(C)C)cc2)O[C@@H]1COC(=O)NCc1ccccc1	0	-	0	-	0	0	-
Cc1ccc(-c2cc(-c3ccccc3Cl)[nH]n2)c(O)c1	0	68	0	0	0	0	77
O=C1CCC[C@H]2CC3(CC[C@]24CCCN14)OCCO3	0	-	0	-	-	0	-
